{"data": "Measured values of several laboratories", "LDHA": "L-lactate dehydrogenase A chain (LDHA, Homo sapiens, UniProt P00338)", "PRMT3": "Protein arginine N-methyltransferase 3 (PRMT3, Homo sapiens, UniProt O60678)", "MAOA": "Amine oxidase [flavin-containing] A (MAOA, Homo sapiens, UniProt P21397)", "Tspo": "Translocator protein (Tspo, Rattus norvegicus, UniProt P16257)", "Rps6ka1": "Ribosomal protein S6 kinase alpha-1 (Rps6ka1, Rattus norvegicus, UniProt Q63531)", "VIPR1": "Vasoactive intestinal polypeptide receptor 1 (VIPR1, Homo sapiens, UniProt P32241)", "Faah": "Fatty-acid amide hydrolase 1 (Faah, Rattus norvegicus, UniProt P97612)"}
{"Structure (SMILES)": "COC(=O)CN=c1scc(-c2ccccc2)n1-c1ccc(C)cc1", "target": "LDHA", "test": "enzyme activity, inhibitor, fluorescence", "conditions": "100 µM, pH 7.2", "inhibition [%]": 52}
{"Structure (SMILES)": "N=C(NCCCSC[C@H]1O[C@@H](n2cnc3c(NCCCc4ccccc4)ncnc32)[C@H](O)[C@@H]1O)NCCCc1ccccc1", "target": "PRMT3", "test": "enzyme activity, inhibitor, fluorescence", "conditions": "10 µM", "inhibition [%]": 10.4}
{"Structure (SMILES)": "COC(=O)CN=c1scc(-c2ccccc2)n1-c1ccc(OC)cc1", "target": "LDHA", "test": "enzyme activity, inhibitor, fluorescence", "conditions": "100 µM, pH 7.2", "inhibition [%]": 49}
{"Structure (SMILES)": "COc1cc([N+](=O)[O-])ccc1NC(=O)c1ccccc1O", "target": "MAOA", "test": "enzyme activity, inhibitor", "conditions": "1 µM, 20 min", "inhibition [%]": 9}
{"Structure (SMILES)": "Nc1ncnc2c1ncn2[C@@H]1O[C@H](CSCCNC(=O)NCc2ccccc2)[C@@H](O)[C@H]1O", "target": "Protein arginine N-methyltransferase 5 (PRMT5, Homo sapiens, UniProt O14744)", "test": "enzyme activity, inhibitor, radiometric", "conditions": "10 µM", "inhibition [%]": "> 95"}
{"Structure (SMILES)": "Cc1ccc(C(=O)Nc2ccc([N+](=O)[O-])cc2C(F)(F)F)cc1", "target": "MAOA", "test": "enzyme activity, inhibitor", "conditions": "1 µM, 20 min", "inhibition [%]": 10}
{"Structure (SMILES)": "CCCNc1nc2ccccc2n1Cc1ccc(Cl)cc1", "target": "Tspo", "test": "cell-free assay", "conditions": "10 µM", "inhibition [%]": 49.2}
{"Structure (SMILES)": "COc1cc(/C=C/C(=O)N2CCc3ccccc3C2)ccc1OCc1ccccc1", "target": "MAOA", "test": "enzyme activity, inhibitor, fluorescence", "conditions": "62.5 µM", "inhibition [%]": 20.6}
{"Structure (SMILES)": "CCN(CC)c1ccc(C2Nc3ccc(C(=O)c4ccccc4)cc3NC3=C2C(=O)CC(C)(C)C3)cc1 (stereo not drawn)", "target": "Alpha-1A adrenergic receptor (ADRA1A, Homo sapiens, UniProt P35348)", "test": "ligand displacement, radioligand", "conditions": "10 µM", "inhibition [%]": 17}
{"Structure (SMILES)": "N#Cc1ccc(NC(=O)c2ccc(Cl)cc2)cc1", "target": "MAOA", "test": "enzyme activity, inhibitor", "conditions": "1 µM, 20 min", "inhibition [%]": 72}
{"Structure (SMILES)": "N=C(NCCCN)NCCCSC[C@H]1O[C@@H](n2cnc3c(NCCCc4ccccc4)ncnc32)[C@H](O)[C@@H]1O", "target": "PRMT3", "test": "enzyme activity, inhibitor, fluorescence", "conditions": "10 µM", "inhibition [%]": 1.09}
{"Structure (SMILES)": "CC[C@H](C)[C@H](NC(=O)[C@H](CCC(N)=O)NC(=O)[C@H](CC(C)C)NC(=O)[C@H](CCSC)NC(=O)[C@H](CCCCN)NC(=O)[C@H](CO)NC(=O)[C@H](CO)NC(=O)[C@H](CCSC)NC(=O)[C@H](CC(C)C)NC(=O)[C@H](CC(N)=O)NC(=O)[C@@H](NC(=O)[C@@H](NC(=O)[C@H](CO)NC(=O)[C@H](CC(C)C)NC(=O)[C@H](CS)NC(=O)[C@H](CCCNC(=N)N)NC(=O)[C@H](CC(=O)O)NC(=O)[C@H](Cc1c[nH]c2ccccc12)NC(=O)[C@H](Cc1ccccc1)NC(=O)[C@H](C)NC(=O)[C@H](CCC(=O)O)NC(=O)[C@@H](N)CCCCN)C(C)C)[C@@H](C)CC)C(=O)N[C@@H](CC(N)=O)C(=O)N[C@@H](C)C(=O)O", "target": "Cyclin-dependent kinase 5, with p25 (CDK5, Homo sapiens, UniProt Q00535)", "test": "enzyme activity, inhibitor, radiometric", "conditions": "1 µM", "inhibition [%]": 0}
{"Structure (SMILES)": "Cc1ccc(Nc2nccc(N(C)c3ccc4c(C)n(C)nc4c3)n2)cc1S(N)(=O)=O", "target": "Rps6ka1", "test": "enzyme activity, inhibitor", "conditions": "0.3 µM", "inhibition [%]": 27}
{"Structure (SMILES)": "O=C1N=C(N2CCCCN2)S/C1=C\\c1ccc(F)cc1O", "target": "VIPR1", "test": "ligand displacement, radioligand", "conditions": "10 µM", "inhibition [%]": 11}
{"Structure (SMILES)": "N=C(NCCCSC[C@H]1O[C@@H](n2cnc3c(NCCCc4ccccc4)ncnc32)[C@H](O)[C@@H]1O)Nc1ccccc1", "target": "PRMT3", "test": "enzyme activity, inhibitor, fluorescence", "conditions": "10 µM", "inhibition [%]": 4.92}
{"Structure (SMILES)": "CNC(=O)c1cc(Oc2ccc(NC(=O)Nc3ccc(Cl)c(C(F)(F)F)c3)cc2)ccn1", "target": "Rps6ka1", "test": "enzyme activity, inhibitor", "conditions": "10 µM", "inhibition [%]": 19}
{"Structure (SMILES)": "O=C(Nc1ccc(OC(F)(F)F)cc1)c1cc(Cl)ccc1O", "target": "MAOA", "test": "enzyme activity, inhibitor", "conditions": "1 µM, 20 min", "inhibition [%]": 74}
{"Structure (SMILES)": "O=C(OC(C(F)(F)F)C(F)(F)F)N1CCC(CCn2nnc3ccccc32)CC1", "target": "Faah", "test": "enzyme activity, inhibitor", "conditions": "10 µM", "inhibition [%]": 47}
{"Structure (SMILES)": "COC(=O)CN=c1scc(-c2ccccc2)n1-c1ccccc1OC", "target": "LDHA", "test": "enzyme activity, inhibitor, fluorescence", "conditions": "100 µM, pH 7.2", "inhibition [%]": 48}
{"Structure (SMILES)": "N#Cc1cc(Cn2c(N3CCCC3)nc3ccccc32)ccc1F", "target": "Tspo", "test": "cell-free assay", "conditions": "10 µM", "inhibition [%]": 76.7}
{"Structure (SMILES)": "N=C(NCCCSC[C@H]1O[C@@H](n2cnc3c(NCCCc4ccccc4)ncnc32)[C@H](O)[C@@H]1O)NC1CCCC1", "target": "PRMT3", "test": "enzyme activity, inhibitor, fluorescence", "conditions": "10 µM", "inhibition [%]": -23.3}
{"Structure (SMILES)": "Cc1ccc2c(ccn2CCC2CCN(C(=O)OC(C(F)(F)F)C(F)(F)F)CC2)c1", "target": "Faah", "test": "enzyme activity, inhibitor", "conditions": "10 µM", "inhibition [%]": 36}
{"Structure (SMILES)": "CCN(c1cc(C#CCN2CCOCC2)cc(C(=O)NCc2c(C)cc(C)[nH]c2=O)c1C)[C@H]1CC[C@H](N(C)CCOC)CC1", "target": "PRMT3", "test": "enzyme activity, inhibitor", "conditions": "1 µM", "inhibition [%]": 10}
{"Structure (SMILES)": "O=C(Nc1cc(F)ccc1[N+](=O)[O-])c1cc(Cl)ccc1O", "target": "MAOA", "test": "enzyme activity, inhibitor", "conditions": "1 µM, 20 min", "inhibition [%]": 8}
{"Structure (SMILES)": "N=C(NCCCSC[C@H]1O[C@@H](n2cnc3c(NCCCc4ccccc4)ncnc32)[C@H](O)[C@@H]1O)NC1CCCCC1", "target": "PRMT3", "test": "enzyme activity, inhibitor, fluorescence", "conditions": "10 µM", "inhibition [%]": -5.11}
{"Structure (SMILES)": "COC(=O)CN=c1scc(-c2ccccc2)n1-c1ccccc1[N+](=O)[O-]", "target": "LDHA", "test": "enzyme activity, inhibitor, fluorescence", "conditions": "100 µM, pH 7.2", "inhibition [%]": 53}
{"Structure (SMILES)": "O=C(Nc1ccccc1)c1ccccc1O", "target": "MAOA", "test": "enzyme activity, inhibitor", "conditions": "1 µM, 20 min", "inhibition [%]": 28}
{"Structure (SMILES)": "N=C(NCCCO)NCCCSC[C@H]1O[C@@H](n2cnc3c(NCCCc4ccccc4)ncnc32)[C@H](O)[C@@H]1O", "target": "PRMT3", "test": "enzyme activity, inhibitor, fluorescence", "conditions": "10 µM", "inhibition [%]": 7.1}
{"Structure (SMILES)": "Oc1cccc(Nc2nc(-c3ccc(F)cc3F)cs2)c1", "target": "Tspo", "test": "ligand displacement, radioligand", "conditions": "10 µM", "inhibition [%]": 63}
{"Structure (SMILES)": "O=C(Nc1cc(Cl)cc(Cl)c1)c1cc(Cl)ccc1O", "target": "MAOA", "test": "enzyme activity, inhibitor", "conditions": "1 µM, 20 min", "inhibition [%]": 4}
{"Structure (SMILES)": "CN1CC(Oc2cnc(C#N)cc2-c2ccn3nc(NC(=O)C4CC4)cc3c2)C1", "target": "Cyclin-dependent kinase-like 4 (CDKL4, Homo sapiens, UniProt Q5MAI5)", "test": "enzyme activity, inhibitor", "conditions": "1 µM", "inhibition [%]": -9}
{"Structure (SMILES)": "COc1ccc2c(c1)[C@H](NCCC(C)C)C[C@H]2c1ccc(Cl)c(Cl)c1 (relative stereo)", "target": "Glutathione reductase, mitochondrial (GSR, Homo sapiens, UniProt P00390)", "test": "enzyme activity, inhibitor", "conditions": "25 µM", "inhibition [%]": "< 12"}
{"Structure (SMILES)": "COc1cc(NC(C)=O)c(Cl)cc1C(=O)Nc1nccs1", "target": "VIPR1", "test": "cell-free assay", "conditions": "10 µM", "inhibition [%]": -13.5}
{"Structure (SMILES)": "O=C(Nc1ccc([N+](=O)[O-])cc1Cl)c1ccc2ccccc2c1", "target": "MAOA", "test": "enzyme activity, inhibitor", "conditions": "1 µM, 20 min", "inhibition [%]": 11}
{"Structure (SMILES)": "N=C(NCCCSC[C@H]1O[C@@H](n2cnc3c(NCCCc4ccccc4)ncnc32)[C@H](O)[C@@H]1O)NC1CC1", "target": "PRMT3", "test": "enzyme activity, inhibitor, fluorescence", "conditions": "10 µM", "inhibition [%]": -8.93}
{"Structure (SMILES)": "O=C(c1ccc(Cl)cc1)N(Cc1ccccc1)C1CCCCC1", "target": "VIPR1", "test": "cell-free assay", "conditions": "10 µM", "inhibition [%]": -0.7}
